Assay outcomes deposited in PubChem by several laboratories.
Lipid droplet = hepatic lipid droplet formation modulation; AML12 mouse hepatocytes, oleate lipid droplets, BODIPY imaging; inhibition, % at 6.5 µM; 240,000 compounds, 0.4% hits; AID 1656;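 active = lipid droplet intensity inhibited by at least 50%, with more than 500 cells counted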
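Test system: AML12 hepatocytes (mouse); reagent: oleate loading, 100 µM; dosing: one dose, 6.5 µM compound; incubation: overnight exposure; signal: fluorescence imaging, 20x objective, two fields per well; read-out basis: % inhibition of corrected integrated BODIPY droplet signal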
aSyn UTR inh = 5' untranslated region of α-synuclein, MLPCN primary screen; 300,000 compounds, 0.82% hits; alpha-synuclein 5'UTR reporter, inhibitor activity; inhibition, % (tested at 7.5 µM); AID 1813; in the data active = inhibition above about 60%;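 also: H4 neuroglioblastoma cells stably carrying SNCA 5'UTR luciferase fusion; 0% = DMSO wells and 100% = positive control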
H9c2 TAG inh = inhibitors of triacylglycerol accumulation | H9c2 cells, Nile Red lipid (TAG) fluorescence; cells loaded with 200 µM oleic acid | inhibition, % at 12.5 µM | 230,000 compounds, 0.66% hits;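 active = pattern-corrected inhibition of lipid staining of at least 50% with the nuclear-stain viability signal not falling by more than 50%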;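 also: 0% = DMSO wells and 100% = triacsin C control wells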
697 NFkB inh = inhibitors of the PMA/ionomycin-induced NF-kB reporter in 697 B cells | 697 B-cell NF-kB luciferase reporter, 16 h | inhibition, % at 4 µM | 330,000 compounds, 0.33% hits; in the data active = inhibition above about 35%
Jurkat NFkB inh = inhibitors of the PMA/ionomycin-induced NF-kB reporter in Jurkat cells | 330,000 compounds, 0.53% hits | PMA/ionomycin-induced NF-kB luciferase reporter, luminescence | inhibition, % at 4 µM; in the data active = inhibition above about 50%
APP 5UTR inh = APP translation inhibition; SH-SY5Y APP 5'UTR-luciferase reporter, luminescence; inhibition, % at 2 µM; 190,000 compounds, 0.82% hits; AID 1285;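 active = inhibition above a set limit, derived from the sample mean plus 3 SD, cut at about 45% in these data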
697 NFkB conf = inhibitors of the PMA/ionomycin-induced NF-kB reporter in 697 B cells, retest | shares compounds with 697 NFkB inh | 697 B-cell NF-kB luciferase, 16 h | inhibition, % at 4 µM | 2,000 compounds, 35% hits | AID 449746; in the data active = inhibition mostly above about 28%, no sharp cut-off; inactive = mostly below about 22%
* = called active by the depositor; i = inactive; ? = inconclusive; . = not tested or not shown. This is a sample that favours compounds with a hit; in the whole collection about 1.9% have one here.

SMILES | Lipid droplet | aSyn UTR inh | H9c2 TAG inh | 697 NFkB inh | Jurkat NFkB inh | APP 5UTR inh | 697 NFkB conf
CSc1ccc(C2NN=C(c3ccccc3)S2)cc1 (stereo unspecified) | . | 68* | -4 | -263 | -102 | . | -279
Cn1c2nc(=O)n(-c3ccccc3)c(=O)c-2nc2c1CCCC2 | . | . | -14 | . | . | . | .
CS(=O)(=O)Nc1ccc(C(=O)Nc2cccc([N+](=O)[O-])c2)cc1 | -5 | -12 | -6 | -12 | -18 | -2 | .
Cc1cc(SCC(=O)N/N=C/c2ccccc2C(=O)O)c(C)cc1Br | 0 | 5 | . | -13 | -1 | . | .
O=C(O)C1CCN(C(=O)COc2ccc3c4c(c(=O)oc3c2)CCCC4)CC1 | 8 | 8 | . | 38* | 1 | . | 13
COc1cc(-c2[nH]nc3c2C(c2ccco2)C(C#N)=C(N)O3)cc(OC)c1OC (stereo unspecified) | 3 | 11 | 7 | 57* | 17 | 11 | 37*
O=C(c1ccc(Cn2c(=S)[nH]c3cc4c(cc3c2=O)OCO4)cc1)N1CCN(c2ncccn2)CC1 | -7 | 19 | . | 56* | 19 | 12 | -7
CC(=O)Nc1cc(-c2ccc(C(=O)NC3CC3)cc2)cn2c(-c3cccc(C(F)(F)F)c3)cnc12 | . | . | 6 | . | . | . | .
O=C(c1cccc(S(=O)(=O)N2CCCc3ccccc32)c1)N1CCN(c2ccccc2)CC1 | . | . | -7 | 13 | -7 | . | .
O=C(CSc1nnc(CNC(=O)c2ccccc2F)o1)NCc1ccccc1 | -3 | 22 | . | -38 | -16 | -6 | .
CCOc1ncccc1C(=O)Nc1nnc(C2CC2)s1 | -8 | -51 | 14 | 39* | 12 | 0 | -2
Cc1c(CCC(=O)N[C@@H](C)C(=O)O)c(=O)oc2cc3oc4c(c3cc12)CCCC4 | -15 | 71* | . | 41* | 12 | . | 18
CCC(=O)Nc1ccc(C(=O)NNC(=O)COc2cccc(C)c2)cc1 | 2 | 11 | . | 9 | 8 | -8 | .
O=C1CCC2S/C(=C/Nc3ccc(C(F)(F)F)cc3)C(=O)N12 (stereo unspecified) | -14 | 99* | -3 | 81* | 30 | 72* | 49*
Cc1cc(N2CCC(C)CC2)n2ncc(-c3ccccc3)c2n1 | . | -52 | -1 | -402 | -138 | -194 | -306
Cc1nc2cc(OC3(C)CCN(Cc4ccc(OC(F)(F)F)cc4)C3)ccc2s1 (stereo unspecified) | . | . | -12 | . | . | . | .
Cc1c(CCC(=O)N2CCC(C(=O)O)CC2)c(=O)oc2cc3oc4c(c3cc12)CCCC4 | -13 | 74* | . | 49* | 0 | . | 47*
COC(=O)Nc1nc(C)c(C(=O)c2ccccc2)s1 | 6 | -105 | . | -21 | 11 | -4 | .
Cc1cc(-c2nnc(SCCC(=O)Nc3ccccc3)o2)no1 | -61 | 1 | 0 | 23 | 12 | . | .
COC(=O)Cc1c(O)ccn(Cc2cccc3ccccc23)c1=O | . | 27 | . | -7 | -6 | -7 | .
CCCc1nc2oc3cc(OC)ccc3c(=O)c2c(=O)n1Cc1ccco1 | -16 | 15 | -5 | 13 | 5 | 7 | .
COC(=O)[C@]1(C)N[C@H](c2ccc(-c3cccc(Cl)c3)cc2)[C@@H]2C(=O)N(C)C(=O)[C@@H]21 | . | . | 34 | 12 | -1 | . | .
O=C(Nc1ccccc1C(=O)NC(Cc1ccccc1)C(=O)NC1CCCCCC1)c1ccccc1 (stereo unspecified) | . | 8 | 50 | 7 | -6 | -8 | .
O=[N+]([O-])c1ccc(NC2CCCCC2)nc1 | . | . | -11 | . | . | . | .
Cn1c(N=Nc2ccccc2)nc2ccccc21 | -11 | -19 | . | -432 | -110 | -180 | -398
SMILES | Lipid droplet | aSyn UTR inh | H9c2 TAG inh | 697 NFkB inh | Jurkat NFkB inh | APP 5UTR inh | 697 NFkB conf
COc1ccc(OC)c(S(=O)(=O)Nc2ccc(-c3ccc4nncn4n3)cc2)c1 | . | 36 | 0 | 35* | 15 | . | 29
CCc1nc2ccc(C(=O)N(C)Cc3ccco3)cn2c1N(CC)Cc1cccc(Br)c1 | . | . | -12 | . | . | . | .
Cc1cc(C)c2c(N)c(C(=O)Nc3ncc(C)s3)sc2n1 | -9 | . | 7 | -278 | 16 | 22 | -70
C[C@H]1CN([C@@H](C)CO)C(=O)c2cccc(NC(=O)Nc3ccc(C(F)(F)F)cc3)c2O[C@@H]1CN(C)S(=O)(=O)c1ccccc1 | . | . | 19 | -3 | -9 | . | .
Nc1c(Cl)cc(C(=O)NC2CC2)cc1Cl | . | . | -4 | . | . | . | .
Cc1ccc(-c2csc(N/N=C/c3ccco3)n2)c(C)c1 | 7 | -51 | . | -403 | -89 | -35 | -20
CC(C)Cc1ccc(-c2ccc3nccn3c2)cc1 | . | . | -10 | . | . | . | .
Cc1ccc(NC(=O)CCNS(=O)(=O)c2ccc3c(c2)oc(=O)n3C)cc1 | 17 | -26 | . | 41* | 16 | -2 | 8
Cc1ccccc1NC(=O)c1ccc(N/N=C/c2ccccc2O)c([N+](=O)[O-])c1 | . | 8 | 17 | 2 | 28 | 1 | .
COc1ccc(C(=O)Nc2ccc3ncccc3c2)cc1 | -2 | 25 | . | -290 | -103 | . | -333
Cc1cccc2cc(CN(Cc3ccco3)C(=O)c3ccncc3)c(=O)[nH]c12 | -3 | -6 | -2 | 36* | -1 | 1 | -3
Cc1cc(-c2ccc(N3CCOCC3)cc2)nc2ccccc12 | -2 | -307 | . | -81 | -116 | -90 | .
Cc1c(CC(=O)NCCCC(=O)O)c(=O)oc2cc3c(cc12)CCC(C)(C)O3 | 1 | 51 | . | 52* | -2 | . | 51*
NS(=O)(=O)c1ccc(N=Nc2ccc(O)c3ncccc23)cc1 | 2 | 64* | . | -388 | 14 | . | -255
C=CCn1c(C)cc(C(=O)CSc2nc3ccccc3[nH]2)c1C | . | ? | . | -275 | -108 | -122 | -81
COC(=O)c1c(-c2ccccc2)csc1NC(=O)c1c(-c2ccccc2)noc1C | 27 | 65* | . | i | -44 | 37 | i
Cc1cc(=O)[nH]c(N/N=C/c2c[nH]c3ccccc23)n1 | -13 | -21 | 5 | 36* | 4 | . | 7
Cc1ccc(C(=O)CSc2nnc(COc3cccc(C)c3)o2)cc1 | . | 23 | . | 49* | -4 | -4 | 57*
Cn1c(=O)c2c(-c3ccc(OC(F)F)cc3)cc(-c3ccccc3)nc2n(C)c1=O | -3 | 10 | . | -6 | -5 | . | .
O=C(NC(Cc1c[nH]c2ccccc12)C(=O)Nc1ccc(OC(F)(F)F)cc1)c1cccs1 (stereo unspecified) | -13 | 10 | . | i | -65 | -21 | 8
Cc1ccc(Cc2cnc(NC(=O)c3cccs3)s2)cc1 | . | -91 | -16 | -299 | -124 | -170 | -259
COc1ccccc1Cn1nc(C(=O)O)c2ccccc2c1=O | 13 | -1 | . | -39 | 1 | . | .
Cc1ccc(/C=N/Nc2ccc(Cl)c(C(=O)O)c2)s1 | -4 | -153 | . | -298 | -107 | -166 | -39
COc1ccc(NC(=O)COC(=O)c2ccc(S(=O)(=O)N3CCCCC3)cc2)c(OC)c1 | . | . | -9 | . | . | . | .
